These results are taken from ChEMBL document CHEMBL5038590, “Discovery of G Protein-Biased Ligands against 5-HT7R” (J Med Chem, 2021).

Series [1] in a line: MRTinfinity in ICR mouse plasma at 1 mg/kg, iv measured upto 8 hrs by LC-MS/MS analysis. It is filed as ADME, organism-based. Summed up: (§1)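 Male ICR mice, 7–8 weeks, 30 ± 5 g; single dose 1 mg/kg iv or 10 mg/kg ip (n = 4 each). Carotid artery blood at 0, 0.08 (iv only), 0.25, 0.5, 1, 2, 4, 6, 8 h. Plasma precipitated with acetonitrile containing internal standard, quantified by LC–MS/MS. Parameters by non-compartmental analysis; AUClast by trapezoidal rule; values mean ± SD.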

In series [2] the test system is Mus musculus. Briefly: Effect on shank3-/- mouse model of autism spectrum disorder assessed as time taken for duration of self grooming at 5 mg/kg, ip after 30 mins under 40 lux lighting (reference value: 224 +/- 47.4 sec). It is filed as functional. Conditions: 0.5 h; call rule not given here.
The target of series [3] is T1, 5-hydroxytryptamine receptor 2C (Homo sapiens, UniProt P28335).
T1 sequence (P28335 whole entry): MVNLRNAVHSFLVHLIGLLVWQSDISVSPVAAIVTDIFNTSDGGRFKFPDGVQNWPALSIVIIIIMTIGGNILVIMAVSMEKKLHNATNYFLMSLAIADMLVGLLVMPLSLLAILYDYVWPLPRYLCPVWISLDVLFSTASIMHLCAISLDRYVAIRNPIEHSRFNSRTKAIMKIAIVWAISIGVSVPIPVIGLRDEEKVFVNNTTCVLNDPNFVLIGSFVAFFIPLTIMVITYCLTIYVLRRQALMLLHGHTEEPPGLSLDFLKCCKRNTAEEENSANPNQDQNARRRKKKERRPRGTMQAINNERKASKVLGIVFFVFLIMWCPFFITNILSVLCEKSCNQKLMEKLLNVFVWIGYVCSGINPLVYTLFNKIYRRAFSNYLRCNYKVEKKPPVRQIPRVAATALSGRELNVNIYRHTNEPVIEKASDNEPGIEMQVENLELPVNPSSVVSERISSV
Briefly: Binding affinity to 5-HT2CR (unknown origin). Summed up:
(§2)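 Run by the NIMH Psychoactive Drug Screening Program as competition radioligand binding on crude membranes of cells expressing the recombinant receptor. Eleven dilutions (0.05 nM–50 μM, prepared at 5× assay concentration) were made in 50 mM Tris-HCl, 10 mM MgCl₂, 1 mM EDTA, pH 7.4. Incubation was 1.5 h at rt in the dark, followed by GF/B filtration (0.3% PEI) and scintillation counting. IC₅₀ was converted to Ki; at least triplicate.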

Another series addresses CYP3A4 (Homo sapiens, UniProt P08684). Briefly: Inhibition of CYP3A4 in human liver microsomes assessed as remaining activity at 10 uM using midazolam as substrate preincubated for 5 mins followed by addition of NADPH generating system and incubated for 15 mins by LC/MS relative to control. The conditions noted are these: probe midazolam, time 20 min, read-out: Activity. In kind it is ADME. Put shortly: (§3)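 Human liver microsomes (0.25 mg/mL) in 0.1 M phosphate pH 7.4 with a five-substrate cocktail: phenacetin 50 μM, diclofenac 10 μM, S-mephenytoin 100 μM, dextromethorphan 5 μM, midazolam 2.5 μM. Compound at 0 (control) or 10 μM. Preincubated 5 min at 37 °C, NADPH-generating system added, 15 min at 37 °C. Stopped with acetonitrile plus internal standard; substrate metabolites measured by LC/MS.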

The target of series [4] is 5-hydroxytryptamine receptor 1D (Homo sapiens, UniProt P28221). Briefly: Binding affinity to 5-HT1DR (unknown origin). Summed up: as §2
Chain of 5-hydroxytryptamine receptor 1D (P28221 whole entry): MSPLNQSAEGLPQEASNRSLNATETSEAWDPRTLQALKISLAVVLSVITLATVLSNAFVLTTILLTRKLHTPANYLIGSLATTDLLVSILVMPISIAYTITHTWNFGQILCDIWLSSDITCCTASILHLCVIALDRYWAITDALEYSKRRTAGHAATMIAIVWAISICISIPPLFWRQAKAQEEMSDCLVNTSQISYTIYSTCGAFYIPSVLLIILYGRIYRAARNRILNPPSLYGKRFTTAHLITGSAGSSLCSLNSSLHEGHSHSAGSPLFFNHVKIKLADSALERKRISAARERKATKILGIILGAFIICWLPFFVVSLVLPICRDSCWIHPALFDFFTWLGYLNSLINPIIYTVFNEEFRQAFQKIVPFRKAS
Series [5] concerns Mus musculus. Briefly: Effect on shank3-/- mouse model of autism spectrum disorder assessed as time taken for duration of self grooming at 5 mg/kg, ip pretreated for 10 mins in presence of SB269970 followed by compound addition and measured after 30 mins under 40 lux lighting (reference value: 224 +/- 47.4 sec). In kind it is functional. The conditions noted are these: 0.5 h.

For series [6], the target named is 5-hydroxytryptamine receptor 2A (Homo sapiens, UniProt P28223). Briefly: Binding affinity to 5-HT2AR (unknown origin). Summed up:
as §2

The target of a further series is CYP2C19 (Homo sapiens, UniProt P33261). Briefly: Inhibition of CYP2C19 in human liver microsomes assessed as remaining activity at 10 uM using S-mephenytoin as substrate preincubated for 5 mins followed by addition of NADPH generating system and incubated for 15 mins by LC/MS relative to control. It is filed as ADME. The conditions noted are these: probe S-mephenytoin, time 20 min, read-out: Activity. Put shortly:
as §3
For orientation: Liver microsomes are a subcellular fraction often used to study metabolism.

For series [7], the target named is 5-hydroxytryptamine receptor 1B (Homo sapiens, UniProt P28222). Briefly: Binding affinity to 5-HT1BR (unknown origin). Summed up:
as §2

The nature of series [8]: AUClast in ICR mouse plasma at 1 mg/kg, iv measured upto 8 hrs by LC-MS/MS analysis. It is filed as ADME, organism-based. Details: route intravenous, dose 1 mg/kg, time <=8. Summed up:
as §1

Series [9] addresses 5-hydroxytryptamine receptor 2B (Homo sapiens, UniProt P41595). Briefly: Binding affinity to 5-HT2BR (unknown origin). Summed up:
as §2

Series [10] deals with T2, 5-hydroxytryptamine receptor 7 (Homo sapiens, UniProt P34969).
T2 sequence (P34969 whole entry): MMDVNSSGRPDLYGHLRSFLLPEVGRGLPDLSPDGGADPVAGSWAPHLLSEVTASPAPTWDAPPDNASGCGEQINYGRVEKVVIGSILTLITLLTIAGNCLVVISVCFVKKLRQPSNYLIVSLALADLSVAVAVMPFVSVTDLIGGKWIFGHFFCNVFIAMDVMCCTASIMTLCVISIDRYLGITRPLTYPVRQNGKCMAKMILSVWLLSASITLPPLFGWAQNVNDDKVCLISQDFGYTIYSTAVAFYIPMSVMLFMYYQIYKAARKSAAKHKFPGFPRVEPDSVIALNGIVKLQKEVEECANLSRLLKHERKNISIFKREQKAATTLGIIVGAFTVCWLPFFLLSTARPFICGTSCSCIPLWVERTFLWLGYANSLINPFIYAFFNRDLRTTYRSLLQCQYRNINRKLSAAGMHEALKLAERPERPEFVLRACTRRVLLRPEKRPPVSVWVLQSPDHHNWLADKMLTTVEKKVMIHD
A short description of series [11]: AUClast in ICR mouse plasma at 10 mg/kg, ip measured upto 8 hrs by LC-MS/MS analysis. It is filed as ADME, organism-based. Details: route intraperitoneal, dose 10 mg/kg, time <=8. Summed up:
as §1

Series [12] in a line: Half life in ICR mouse plasma at 1 mg/kg, iv measured upto 8 hrs by LC-MS/MS. In kind it is ADME, organism-based. Summed up: as §1
In series [13] the target is 5-hydroxytryptamine receptor 5A (Homo sapiens, UniProt P47898). Briefly: Binding affinity to 5-HT5AR (unknown origin). Put shortly:
as §2

For series [14], the target named is T2, 5-hydroxytryptamine receptor 7. Briefly: Agonist activity at 5-HT7R (unknown origin) transfected in HEK293 cells expressing tTA-dependent luciferase reporter and beta arrestin 2-TEV fusion gene assessed as beta arrestin recruitment incubated for 22 hrs by Tango assay. The conditions noted are these: hek293. In kind it is functional, cell-based. On the technique in general: A reporter such as luciferase makes a cellular process visible.

The target in the next series is T3, CYP1A2 (Homo sapiens, UniProt P05177).
T3 sequence (P05177 whole entry): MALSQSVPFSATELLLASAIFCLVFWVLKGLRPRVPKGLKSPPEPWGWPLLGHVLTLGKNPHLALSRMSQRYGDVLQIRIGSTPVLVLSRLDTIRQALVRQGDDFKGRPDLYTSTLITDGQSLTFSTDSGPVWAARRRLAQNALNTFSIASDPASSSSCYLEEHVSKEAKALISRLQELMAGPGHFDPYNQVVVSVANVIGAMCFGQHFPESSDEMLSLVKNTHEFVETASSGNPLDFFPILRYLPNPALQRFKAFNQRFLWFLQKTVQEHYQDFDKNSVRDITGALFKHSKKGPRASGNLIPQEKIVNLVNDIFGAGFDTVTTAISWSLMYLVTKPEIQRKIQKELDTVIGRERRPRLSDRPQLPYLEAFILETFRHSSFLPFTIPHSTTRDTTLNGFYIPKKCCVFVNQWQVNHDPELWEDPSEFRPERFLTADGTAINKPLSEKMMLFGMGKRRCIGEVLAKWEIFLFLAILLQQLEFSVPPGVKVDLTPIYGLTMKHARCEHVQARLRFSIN
Briefly: Inhibition of CYP1A2 in human liver microsomes assessed as remaining activity at 10 uM using phenacetin as substrate preincubated for 5 mins followed by addition of NADPH generating system and incubated for 15 mins by LC/MS relative to control. It is filed as ADME. The conditions noted are these: probe phenacetin, time 20 min, read-out: Activity. Put shortly: as §3

Structures are written as SMILES.

Chain of CYP3A4 (P08684 whole entry): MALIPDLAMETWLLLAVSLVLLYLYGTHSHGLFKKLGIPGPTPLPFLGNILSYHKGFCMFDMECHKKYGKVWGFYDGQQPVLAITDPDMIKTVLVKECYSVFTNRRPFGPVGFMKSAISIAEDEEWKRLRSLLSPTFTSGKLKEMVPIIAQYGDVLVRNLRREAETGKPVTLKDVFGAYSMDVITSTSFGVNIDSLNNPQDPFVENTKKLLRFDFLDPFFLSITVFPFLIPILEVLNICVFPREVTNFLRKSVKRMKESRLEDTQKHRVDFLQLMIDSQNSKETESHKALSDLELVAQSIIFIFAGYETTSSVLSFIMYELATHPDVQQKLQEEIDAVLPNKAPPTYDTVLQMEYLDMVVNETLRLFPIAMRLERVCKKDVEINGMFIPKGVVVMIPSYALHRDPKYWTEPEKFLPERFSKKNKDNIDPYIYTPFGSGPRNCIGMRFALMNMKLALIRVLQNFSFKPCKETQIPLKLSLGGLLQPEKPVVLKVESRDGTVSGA
Chain of 5-hydroxytryptamine receptor 2B (P41595 whole entry): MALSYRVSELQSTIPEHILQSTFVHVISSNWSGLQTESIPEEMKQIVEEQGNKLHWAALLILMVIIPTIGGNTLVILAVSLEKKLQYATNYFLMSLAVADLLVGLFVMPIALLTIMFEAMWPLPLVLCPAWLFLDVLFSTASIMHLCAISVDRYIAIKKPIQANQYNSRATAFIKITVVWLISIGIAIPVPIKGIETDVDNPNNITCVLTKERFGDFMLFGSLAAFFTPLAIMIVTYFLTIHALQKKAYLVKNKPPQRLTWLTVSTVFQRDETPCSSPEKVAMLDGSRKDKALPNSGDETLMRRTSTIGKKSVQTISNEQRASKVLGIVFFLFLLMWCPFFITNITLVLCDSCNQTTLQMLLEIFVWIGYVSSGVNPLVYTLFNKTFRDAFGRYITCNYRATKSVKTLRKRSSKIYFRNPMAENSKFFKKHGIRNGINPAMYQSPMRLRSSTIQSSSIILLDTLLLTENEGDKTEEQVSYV
Chain of 5-hydroxytryptamine receptor 1B (P28222 whole entry): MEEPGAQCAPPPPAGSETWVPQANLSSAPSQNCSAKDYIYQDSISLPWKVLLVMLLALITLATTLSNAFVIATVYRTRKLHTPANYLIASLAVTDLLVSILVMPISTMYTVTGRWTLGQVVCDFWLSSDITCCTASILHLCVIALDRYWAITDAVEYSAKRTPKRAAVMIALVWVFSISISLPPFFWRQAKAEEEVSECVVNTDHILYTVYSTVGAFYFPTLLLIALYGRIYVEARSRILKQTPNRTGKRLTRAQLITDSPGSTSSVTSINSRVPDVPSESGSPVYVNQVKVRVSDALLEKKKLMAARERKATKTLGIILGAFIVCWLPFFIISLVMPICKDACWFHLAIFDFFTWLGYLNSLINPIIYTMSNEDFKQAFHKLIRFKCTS
Chain of 5-hydroxytryptamine receptor 5A (P47898 whole entry): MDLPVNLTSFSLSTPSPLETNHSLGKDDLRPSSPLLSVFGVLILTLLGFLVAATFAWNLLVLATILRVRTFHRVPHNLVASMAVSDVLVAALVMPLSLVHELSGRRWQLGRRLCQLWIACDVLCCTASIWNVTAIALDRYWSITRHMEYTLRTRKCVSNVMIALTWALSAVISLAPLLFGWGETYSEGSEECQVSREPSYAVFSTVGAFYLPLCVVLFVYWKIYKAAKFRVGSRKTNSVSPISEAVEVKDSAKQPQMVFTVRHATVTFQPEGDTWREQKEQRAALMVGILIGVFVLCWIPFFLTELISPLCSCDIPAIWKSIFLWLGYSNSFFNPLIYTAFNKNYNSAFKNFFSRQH
Chain of 5-hydroxytryptamine receptor 2A (P28223 whole entry): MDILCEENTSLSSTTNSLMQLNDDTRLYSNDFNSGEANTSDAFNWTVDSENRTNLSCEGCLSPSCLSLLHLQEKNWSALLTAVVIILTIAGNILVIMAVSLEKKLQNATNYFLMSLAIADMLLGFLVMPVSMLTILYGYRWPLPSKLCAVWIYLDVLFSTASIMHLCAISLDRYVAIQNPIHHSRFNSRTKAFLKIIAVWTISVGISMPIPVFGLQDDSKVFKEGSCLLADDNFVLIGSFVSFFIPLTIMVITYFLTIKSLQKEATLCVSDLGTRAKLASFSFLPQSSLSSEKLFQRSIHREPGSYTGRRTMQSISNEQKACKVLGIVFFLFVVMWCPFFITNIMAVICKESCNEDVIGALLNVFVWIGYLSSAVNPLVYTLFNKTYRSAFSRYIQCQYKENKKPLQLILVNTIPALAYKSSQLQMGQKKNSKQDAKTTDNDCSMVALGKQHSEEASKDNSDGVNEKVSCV
Chain of CYP2C19 (P33261 whole entry): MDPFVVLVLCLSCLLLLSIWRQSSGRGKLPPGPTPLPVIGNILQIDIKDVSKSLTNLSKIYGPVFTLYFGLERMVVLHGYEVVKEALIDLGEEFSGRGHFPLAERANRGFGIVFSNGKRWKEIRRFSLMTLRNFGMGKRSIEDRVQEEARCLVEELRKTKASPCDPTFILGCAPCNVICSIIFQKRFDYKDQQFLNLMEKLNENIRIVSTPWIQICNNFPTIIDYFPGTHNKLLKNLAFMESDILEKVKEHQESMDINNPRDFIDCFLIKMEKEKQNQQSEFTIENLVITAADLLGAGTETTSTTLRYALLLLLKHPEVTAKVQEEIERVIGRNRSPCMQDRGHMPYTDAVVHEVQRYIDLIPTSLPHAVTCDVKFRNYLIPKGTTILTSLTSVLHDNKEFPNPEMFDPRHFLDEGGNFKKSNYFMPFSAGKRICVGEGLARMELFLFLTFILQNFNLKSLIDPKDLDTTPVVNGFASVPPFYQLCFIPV

Usually MRT inf stands for a mean duration of stay, worked out from the concentration-time curve. The term Ki denotes a dissociation constant, usually derived from enzyme kinetics or from competition with a known ligand. A low value points to a stronger hold on the target. For orientation: AUC(0-t) means exposure summed from dosing to a finite time, without extrapolation to infinity. A higher AUC(0-t) goes with high exposure. For orientation: EC50 means the concentration needed to bring the measured effect to its halfway point. As usually defined, the half-life is how long it takes for the measured level to halve. Read a low half-life as rapid decline. `CCNCCc1ccc(Cl)c(-c2ccccc2OC)c1.Cl` registered a mean residence time MRT inf in series [1] of 42 min. Also, the Time in the series on Mus musculus [2] came out at 553 s; in the series on Mus musculus [5] it was 166 s. The Ki in series [3] was more than 10000 nM; in series [4], 5.3 nM; in series [6], 520 nM; in [7], 580 nM; in series [9], 130 nM; in series [13], 700 nM. For the same compound, the activity at 0.25 h, 10 µM came out at 98.5% at CYP3A4, 90.3% on CYP2C19 and 94.3% on CYP1A2. In addition, the AUC(0-t) at 8 h amounted to 32.9 ng·h/mL in [8] and 442 ng·h/mL in series [11]. Further, the EC50 in [10] was 180 nM; in series [14] it was “Not Active”. The compound further had a half-life in [12] of 30 min.
